Measured values: ChEMBL document CHEMBL1148577, “Discovery of benzylidenebenzofuran-3(2H)-one (aurones) as inhibitors of tyrosinase derived from human melanocytes” (J Med Chem, 2006)

What was measured:
[1] = target: T1, Tyrosinase (Homo sapiens) (UniProt P14679); test: Inhibition of tyrosinase in human melanocytes at 0.1 mM; type: cell-based
T1 sequence (whole entry): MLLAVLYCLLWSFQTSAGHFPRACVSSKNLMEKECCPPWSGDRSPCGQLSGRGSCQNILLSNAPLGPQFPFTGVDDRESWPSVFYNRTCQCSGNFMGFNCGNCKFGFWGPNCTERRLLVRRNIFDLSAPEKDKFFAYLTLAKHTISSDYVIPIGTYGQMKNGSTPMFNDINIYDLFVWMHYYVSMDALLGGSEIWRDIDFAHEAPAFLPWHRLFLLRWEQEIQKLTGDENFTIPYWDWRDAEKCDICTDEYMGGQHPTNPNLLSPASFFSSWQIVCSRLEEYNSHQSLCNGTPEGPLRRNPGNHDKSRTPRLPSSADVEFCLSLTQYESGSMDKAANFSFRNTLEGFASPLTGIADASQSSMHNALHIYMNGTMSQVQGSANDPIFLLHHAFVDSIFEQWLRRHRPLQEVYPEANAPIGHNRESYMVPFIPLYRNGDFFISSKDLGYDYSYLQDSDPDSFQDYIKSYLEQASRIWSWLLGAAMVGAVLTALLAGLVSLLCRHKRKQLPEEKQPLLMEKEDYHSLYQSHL

[2] = target: T1, Tyrosinase (Homo sapiens); test: Inhibition of tyrosinase in human black skin melanocytes at 0.1 mM; type: cell-based
[3] = tested on: Rattus norvegicus; test: Oral toxicity in rats administered at 5 g/kg, po; type: organism-based; settings: in vivo, 5000 mg/kg
How it was run: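 Acute oral toxicity following OECD 423 acute toxic class method in six female rats. Single dose of 5 g/kg test preparation (10% in xanthane gel). Six female controls received distilled water 2000 mg/kg. Daily observation for 14 days for mortality and signs of toxicity. GHS classification.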

[4] = target: T1, Tyrosinase (Homo sapiens); test: Inhibition of tyrosinase in human black skin melanocytes at 0.01 mM; type: cell-based
[5] = target: T1, Tyrosinase (Homo sapiens); test: Inhibition of tyrosinase in human dark skin melanocytes at 0.01 mM; type: cell-based
[6] = target: T2, Tyrosinase (Homo sapiens, UniProt P14679); test: Inhibitory activity against tyrosinase in human melanocytes; type: cell-based
T2 sequence (P14679 whole entry): T1 sequence (whole entry)

[7] = target: T1, Tyrosinase (Homo sapiens); test: Inhibition of tyrosinase in human dark skin melanocytes at 0.1 mM; type: cell-based
[8] = target: T1, Tyrosinase (Homo sapiens); test: Inhibition of tyrosinase in human white skin melanocytes at 0.1 mM; type: cell-based
[9] = target: T1, Tyrosinase (Homo sapiens); test: Inhibition of tyrosinase in human white skin melanocytes at 0.01 mM; type: cell-based

Row | inhibition [1] [%] | Compound | also measured
1 | 5 | CCCc1ccc(/C=C2\Oc3cc(O)cc(O)c3C2=O)cc1 | –
2 | 5 | CCOc1ccc(/C=C2\Oc3cc(O)cc(O)c3C2=O)cc1 | –
3 | 4 | O=C1/C(=C/c2ccccc2O)Oc2cc(O)cc(O)c21 | –
4 | 0 | CCc1ccc(/C=C2\Oc3cc(O)ccc3C2=O)cc1 | –
5 | 39 | O=C1/C(=C/c2ccc(O)cc2)Oc2ccccc21 | –
6 | 3 | O=C1/C(=C/c2ccccc2)Oc2cc(O)cc(O)c21 | –
7 | 11 | COc1ccc(/C=C2\Oc3cc(O)cc(O)c3C2=O)cc1 | –
8 | 0 | O=C1/C(=C/c2ccccc2)Oc2cc(O)ccc21 | –
9 | 0 | CCc1ccccc1/C=C1\Oc2cc(O)cc(O)c2C1=O | –
10 | 75 | O=C1/C(=C/c2ccc(O)cc2)Oc2cc(O)cc(O)c21 | inhibition [2]: 66%; Activity [3]: Non-toxic; inhibition [4]: 39%; inhibition [5]: 32%; IC50 [6]: 38 µM; inhibition [7]: 67%; inhibition [8]: 75%; inhibition [9]: 38%

Row | Compound | inhibition [1] [%] | also measured
11 | CC(C)(C)c1ccc(/C=C2\Oc3cc(O)cc(O)c3C2=O)cc1 | 0 | –
12 | COc1cc(/C=C2\Oc3cc(O)cc(O)c3C2=O)ccc1O | 4 | –
